Experimental findings from ChEMBL document CHEMBL3739299, “8-Hydroxyquinoline-based inhibitors of the Rce1 protease disrupt Ras membrane localization in human cells” (Bioorg Med Chem, 2016) are described below.

Active and inactive are the calls of the source. The calls are words filed in the database; no cut-off is given here.

Data set [1] has as its system Protein farnesyltransferase (Rattus norvegicus). In words: Inhibition of protein farnesyltransferase (rat) at 50 uM measured every 40 seconds for 60 mins.
A short description of data set [2]: Cytotoxicity against human HCT116 cells assessed as cell death at 25 uM after 20 hrs by celltiter blue assay (reference value: 0.4%). As to conditions: hct-116, 20 h. The format is cell-based. Put shortly: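 HCT-116 cells grown in DMEM with 10% FBS and 1% NEAA at 37 °C, 5% CO2, seeded 7 × 10^3 per well, exposed 20 h to 25 μM compound (0.4% DMSO vehicle; untreated control). CellTiter-Blue added for 4 h, fluorescence read at 560/590 nm. Values relative to untreated cells, mean of three independent experiments with SEM.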

Data set [3] has as its target T1, CAAX prenyl protease 1 homolog (Homo sapiens) (UniProt O75844).
T1 sequence (whole entry): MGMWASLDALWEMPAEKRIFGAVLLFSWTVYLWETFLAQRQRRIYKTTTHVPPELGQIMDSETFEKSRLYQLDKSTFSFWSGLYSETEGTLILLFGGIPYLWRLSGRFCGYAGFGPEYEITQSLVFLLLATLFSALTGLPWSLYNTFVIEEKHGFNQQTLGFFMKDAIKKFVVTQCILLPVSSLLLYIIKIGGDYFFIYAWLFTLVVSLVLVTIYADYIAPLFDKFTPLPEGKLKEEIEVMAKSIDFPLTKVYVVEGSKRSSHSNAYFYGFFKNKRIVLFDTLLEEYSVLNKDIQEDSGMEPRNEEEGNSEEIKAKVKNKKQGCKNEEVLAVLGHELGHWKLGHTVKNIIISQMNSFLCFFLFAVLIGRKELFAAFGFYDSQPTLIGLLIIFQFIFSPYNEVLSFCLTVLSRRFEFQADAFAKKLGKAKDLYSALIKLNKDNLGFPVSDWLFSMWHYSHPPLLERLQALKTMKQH
In words: Inhibition of human FACE1-mediated CaaX protease activity at 10 uM measured every 30 to 60 seconds for 60 mins. Summed up:
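Human Ste24 overexpressed in yeast strain SM3614 (ste24 rce1 null); membranes 0.25 mg/mL final in 200 mM Tris pH 7.5, 200 mM NaCl, 1 mg/mL BSA. Pretreated 15 min at 30 °C with 10 μM compound in duplicate, then 20 μM ABZ-KSKTKC(farnesyl)VIQL substrate added. Fluorescence (ex 320/em 420) read every 30–60 s for 60 min at 30 °C. Initial velocities normalised via trypsin-digest maximum fluorescence and expressed as % of DMSO control. SD shown.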

For data set [4], the target named is T2, CAAX prenyl protease 2 (Homo sapiens) (UniProt Q9Y256).
T2 sequence (whole entry): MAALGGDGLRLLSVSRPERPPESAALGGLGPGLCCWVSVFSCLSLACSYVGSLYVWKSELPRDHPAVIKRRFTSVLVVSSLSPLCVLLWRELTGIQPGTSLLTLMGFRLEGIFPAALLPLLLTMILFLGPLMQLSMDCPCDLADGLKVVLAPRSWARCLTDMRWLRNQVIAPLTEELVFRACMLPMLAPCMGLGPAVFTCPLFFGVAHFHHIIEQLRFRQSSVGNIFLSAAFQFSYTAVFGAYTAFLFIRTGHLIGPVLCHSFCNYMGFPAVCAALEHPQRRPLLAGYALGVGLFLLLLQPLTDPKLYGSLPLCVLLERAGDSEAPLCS
The data set can be described thus: Inhibition of human Rce1-mediated CaaX protease activity using […] and […] as substrate assessed as residual activity at 10 uM measured every 30 to 60 seconds for 60 mins. Put shortly: (§1)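 Membranes from yeast SM3614 (ste24 rce1 null) overexpressing human Rce1, 0.25 mg/mL final in 200 mM Tris pH 7.5, 200 mM NaCl, 1 mg/mL BSA. […] Reaction started with 20 μM ABZ-KSKTKC(farnesyl)QLIM. Fluorescence (ex 320/em 420) read every 30–60 s for 60 min at 30 °C. Initial velocities trypsin-normalised; activity given as % of DMSO control.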

For data set [5], the target named is T2, CAAX prenyl protease 2 (Homo sapiens). The data set can be described thus: Inhibition of Rce1 in human HCT116 cells assessed as mislocalization of EGFP-K-Ras in plasma membrane at 25 uM after 20 hrs by fluorescence assay. The note with it: HCT-116.
Data set [6] deals with T3, CAAX prenyl protease 2 (Homo sapiens, UniProt Q9Y256).
T3 sequence (Q9Y256 whole entry): T2 sequence (whole entry)
In words: Inhibition of human Rce1-mediated CaaX protease activity using ABZ-KSKTKC(farnesyl)QIIM and ABZ-KSKTKC(farnesyl)VIQI as substrate assessed as residual activity measured every 30 to 60 seconds for 60 mins. Summed up: as §1

Data set [7] deals with T2, CAAX prenyl protease 2 (Homo sapiens). The data set can be described thus: Effect on EGFP-H-Ras plasma membrane association in human HCT116 cells at 25 uM after 20 hrs by fluorescence assay. The note with it: HCT-116.
The target is the same in data set [8]. The data set can be described thus: Effect on EGFP-N-Ras plasma membrane association in human HCT116 cells at 25 uM after 20 hrs by fluorescence assay. The note with it: HCT-116.

The IC50 is the concentration that inhibits the measured activity by half. Regarding `O=C(O)c1ccc(NC(c2ccc(Br)cc2)c2ccc3cccnc3c2O)cc1` (centres undefined), the inhibition result in data set [1] and in data set [3] was “inactive” in each case. In addition, in data set [2], the Cell death came out at 25%. Also, the Activity in data set [4] was determined as 23%. In data set [5], the K-Ras plasma membrane association was found to be 16%. The IC50 in data set [6] was 6.7 µM.

`Oc1c(C(Nc2ccccc2)c2ccccc2)ccc2cccnc12` (centres undefined): the inhibition entry in data set [1] and in data set [3] was “inactive” in each case. The Cell death in data set [2] is on record as under 10%. The figures for the PM association in data set [7] and in data set [8] were 14% and 10%, respectively. In addition, in data set [4], the Activity was 39%. In data set [6], the IC50 came out at 8.9 µM.

Take `O=C(O)c1cccc(NC(c2ccccc2)c2ccc3ccccc3c2O)c1` (centres undefined): the inhibition result in data set [1] and in data set [3] was “inactive” in each case. Also, the Cell death in data set [2] was under 10%. In data set [4], the Activity was 23%. In data set [6], the IC50 is 5.3 µM.

Regarding `O=C(O)c1ccc(NC(c2ccc(F)cc2)c2ccc3cccnc3c2O)cc1` (centres undefined), in data set [2], the Cell death is reported as under 10%. For the same compound, in data set [3], the inhibition result is “inactive”. For the same compound, in data set [4], the Activity worked out at 32%. Besides, in data set [6], the IC50 was 8.2 µM.

In the case of `O=C(O)c1ccc(NC(c2ccc(Br)cc2)c2ccc3ccccc3c2O)cc1` (centres undefined), in data set [2], the Cell death was under 10%. The inhibition result in data set [3] is “inactive”. Also, the Activity in data set [4] came out at 23%. Moreover, the IC50 in data set [6] is 3.9 µM.

With `CC(C)(C)c1ccc(NC(c2ccccc2)c2ccc3ccccc3c2O)cc1` (centres undefined), the Cell death in data set [2] is listed as under 10%. Besides, in data set [3], the inhibition result is “inactive”. Further, in data set [4], the Activity came to 38%. Further, the IC50 in data set [6] turned out to be 5 µM.

Regarding `Oc1c(C(Nc2ccccc2)c2c(F)cc(Br)cc2F)ccc2ccccc12` (centres undefined), the Cell death in data set [2] is reported as 40%. In data set [3], the inhibition entry was “inactive”. The Activity in data set [4] was 45%. For the same compound, the IC50 in data set [6] came out at 9.4 µM.
